“And” between values parts separate entries of the source, which are not always exact repeats. Identical values can stand only once. The source made the active and inactive calls.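 Rule for the calls: active = cell killing, with a fitted half-maximal concentration at or below twice the top valid dose tested; inconclusive = flat fit with a moderate signal drop, or a poor fit; inactive = effect in the rising direction, plus the rest.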
System: not listed separately
Assay: viability loss in A549 lung cancer cells – cell-based, CellTiter-Glo luminescence, dry powder, set 13, cytotoxicity control, dose response (AID 977617)
Details: A549 viability, CellTiter-Glo ATP luminescence, 72 h; at 26 µM (top of the series)
Procedure, shortened: (§1)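 Material: A549 cells | Medium: DMEM, 10% FBS | Schedule: 24 h settling, 72 h 37 °C exposure, 5 min reagent | Signal: CellTiter-Glo ATP luminescence | Read-out: ATP signal as viability surrogate, signal drop meaning cytotoxicity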

| Compound | activity change, negative = cytotoxicity |
| --- | --- |
| C[C@@H](O)C#Cc1ccc2c(c1)O[C@@H](CN(C)Cc1ccncc1)[C@@H](C)CN([C@@H](C)CO)S2(=O)=O | -7.94% (inactive) |
| C[C@H]1CN([C@@H](C)CO)S(=O)(=O)c2ccc(Br)cc2O[C@H]1CN(C)Cc1ccc(-c2ccccc2)cc1 | -3.47% (inactive) |
| COc1ccc(-c2ccc3c(c2)O[C@@H](CN(C)Cc2ccc(-c4ccccc4)cc2)[C@@H](C)CN([C@@H](C)CO)S3(=O)=O)cc1 | -11.8% (inactive) |
| CNC[C@@H]1Oc2cc(Br)ccc2S(=O)(=O)N([C@@H](C)CO)C[C@@H]1C | -12.1% (inactive) |
| CO[C@H]1CN(C)C(=O)c2ccc(NC(=O)c3ccc(F)cc3)cc2OC[C@H](C)N(C(=O)c2ccc(F)cc2)C[C@@H]1C | 2.69% (inactive) |
| C[C@H](O)C#Cc1ccc2c(c1)O[C@@H](CN(C)Cc1ccc(-c3ccccc3)cc1)[C@@H](C)CN([C@H](C)CO)S2(=O)=O | 12.2% (inactive) |
| C[C@@H](O)C#Cc1ccc2c(c1)O[C@@H](CN(C)S(=O)(=O)c1ccc(-c3ccccc3)cc1)[C@@H](C)CN([C@@H](C)CO)S2(=O)=O | 0.446% (inactive) |
| C[C@@H](O)C#Cc1ccc2c(c1)O[C@@H](CN(C)C(=O)c1ccc(-c3ccccc3)cc1)[C@@H](C)CN([C@@H](C)CO)S2(=O)=O | -7.04% (inactive) |
| C[C@@H](O)C#Cc1ccc2c(c1)O[C@@H](CN(C)Cc1cccnc1)[C@@H](C)CN([C@@H](C)CO)S2(=O)=O | -0.989% (inactive) |

System: A549 viability, CellTiter-Glo ATP luminescence, 72 h
Assay: as above
Details: not given
Procedure, shortened: as §1

| Compound | AC50 |
| --- | --- |
| C[C@H](CO)N1C[C@H](C)[C@@H](CN(C)Cc2ccc(-c3ccccc3)cc2)Oc2cc(C#C[C@@H](C)O)ccc2S1(=O)=O | 27.1 µM |
| C[C@H](O)C#Cc1ccc2c(c1)O[C@H](CN(C)Cc1ccc(-c3ccccc3)cc1)[C@@H](C)CN([C@H](C)CO)S2(=O)=O | 19.4 µM |
| C[C@H]1CN([C@@H](C)CO)S(=O)(=O)c2ccc(C#CC(C)(C)O)cc2O[C@H]1CN(C)Cc1ccc(-c2ccccc2)cc1 | 19.9 µM |
| C[C@@H](O)C#Cc1ccc2c(c1)O[C@@H](CN(C)Cc1ccc(-c3cccc(Cl)c3)cc1)[C@@H](C)CN([C@@H](C)CO)S2(=O)=O | 14.1 µM |
| C[C@H](O)C#Cc1ccc2c(c1)O[C@@H](CN(C)Cc1ccc(-c3ccccc3)cc1)[C@H](C)CN([C@@H](C)CO)S2(=O)=O | 26.1 µM |
| C[C@@H](O)C#Cc1ccc2c(c1)O[C@@H](CN(C)Cc1ccc(-c3ccccc3)cc1)[C@@H](C)CN([C@@H](C)CO)S2(=O)=O | 17.7 µM and 19 µM |
| COc1cccc(-c2ccc(CN(C)C[C@@H]3Oc4cc(C#C[C@@H](C)O)ccc4S(=O)(=O)N([C@@H](C)CO)C[C@@H]3C)cc2)c1 | 15.2 µM |
| Cc1ccc(-c2ccc(CN(C)C[C@@H]3Oc4cc(C#C[C@@H](C)O)ccc4S(=O)(=O)N([C@@H](C)CO)C[C@@H]3C)cc2)cc1 | 15.7 µM |
| C[C@H](O)C#Cc1ccc2c(c1)O[C@H](CN(C)Cc1ccc(-c3ccccc3)cc1)[C@@H](C)CN([C@@H](C)CO)S2(=O)=O | 6 µM |
| C[C@@H]1CN([C@@H](C)CO)S(=O)(=O)c2ccc(C#C[C@@H](C)O)cc2O[C@H]1CN(C)Cc1ccc(-c2ccccc2)cc1 | 26.1 µM |
| C[C@H](O)C#Cc1ccc2c(c1)O[C@@H](CN(C)Cc1ccc(-c3ccccc3)cc1)[C@H](C)CN([C@H](C)CO)S2(=O)=O | 22.1 µM |
| C[C@@H](O)C#Cc1ccc2c(c1)O[C@@H](CN(C)Cc1ccc(-c3ccccc3Cl)cc1)[C@@H](C)CN([C@@H](C)CO)S2(=O)=O | 14.4 µM |
| C[C@@H](O)C#Cc1ccc2c(c1)O[C@@H](CN(C)Cc1ccc(-c3ccc(Cl)cc3)cc1)[C@@H](C)CN([C@@H](C)CO)S2(=O)=O | 9.62 µM |
| C[C@@H](O)C#Cc1ccc2c(c1)O[C@H](CN(C)Cc1ccc(-c3ccccc3)cc1)[C@@H](C)CN([C@@H](C)CO)S2(=O)=O | 19.4 µM |
| C[C@H](O)C#Cc1ccc2c(c1)O[C@@H](CN(C)Cc1ccc(-c3ccccc3)cc1)[C@@H](C)CN([C@@H](C)CO)S2(=O)=O | 22.6 µM |
| Cc1cccc(-c2ccc(CN(C)C[C@@H]3Oc4cc(C#C[C@@H](C)O)ccc4S(=O)(=O)N([C@@H](C)CO)C[C@@H]3C)cc2)c1 | 15 µM |
| COc1ccccc1-c1ccc(CN(C)C[C@@H]2Oc3cc(C#C[C@@H](C)O)ccc3S(=O)(=O)N([C@@H](C)CO)C[C@@H]2C)cc1 | 12.9 µM |
| COc1ccc(-c2ccc(CN(C)C[C@@H]3Oc4cc(C#C[C@@H](C)O)ccc4S(=O)(=O)N([C@@H](C)CO)C[C@@H]3C)cc2)cc1 | 14.1 µM |
| Cc1ccccc1-c1ccc(CN(C)C[C@@H]2Oc3cc(C#C[C@@H](C)O)ccc3S(=O)(=O)N([C@@H](C)CO)C[C@@H]2C)cc1 | 16.7 µM |
